{
  "source": "ChEMBL document CHEMBL1134638",
  "about": "“Synthetic 2-aroylindole derivatives as a new class of potent tubulin-inhibitory, antimitotic agents” (J Med Chem, 2001)",
  "key": {"[1]": {"test_system": "Mus musculus", "experiment": "Medium maximum body weight change in percentage against RXF 944LX cells for a dose of 200 [mg/kg], schedule of d1-5,8-12 by peroral administration in mice", "type": "functional", "method_in_brief": "(§1)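 NMRI outbred nude mice aged 6–8 weeks, sex matched to the donor patient. About 25 mg tumor fragments (MEXF 989 or RXF 944L) implanted s.c. in both flanks. Once tumors reached 100–200 mm3, animals were randomized (6–12 tumors/group). Dosing 100 or 200 mg/kg/day orally on days 1–5 and 8–12, in 10% DMSO/PBS with 0.05% Tween 80. Calipers twice weekly. Outputs: T/C from median tumor weights, growth delay to 200% volume, and body weight change.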"}, "[2]": {"test_system": "Mus musculus", "experiment": "Drug relative deaths against RXF 944LX cells for a dose of 100 [mg/kg], schedule of d1-5,8-12 by oral administration in mice", "type": "functional", "method_in_brief": "(§2)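 Outbred NMRI nude mice, 6-8 weeks old, sex matched to donor patient. s.c. fragments (~25 mg) implanted in both flanks. Randomised at 100-200 mm3, 6-12 tumors per group. Compound in DMSO diluted with PBS/0.05% Tween 80 to 10% final DMSO, given orally daily on days 1-5 and 8-12. Toxic deaths and body weight change recorded.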"}, "[3]": {"test_system": "Mus musculus", "experiment": "Medium maximum body weight change in percentage against RXF 944LX cells for a dose of 100 [mg/kg], schedule of d1-5,8-12 by oral administration in mice", "type": "functional", "method_in_brief": "as §1"}, "[4]": {"test_system": "Mus musculus", "experiment": "Optimum tumor weight of treated / control animals in % (deviation) for a dose of 100 [mg/kg], schedule of d1-5,8-12 by oral administration in mice", "type": "functional", "method_in_brief": "as §1"}, "[5]": {"test_system": "Mus musculus", "experiment": "Drug relative deaths against MEXF 989 cells for a dose of 100 [mg/kg], schedule of d1-5,8-12 by oral administration in mice", "type": "functional", "method_in_brief": "as §2"}, "[6]": {"test_system": "Tumor Cell line", "experiment": "Mean cytotoxicity against a panel of human tumor cell lines", "type": "functional", "method_in_brief": "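Modified propidium iodide assay quantifying dead cells by DNA/RNA staining, run on a human tumor cell panel (breast, colon, stomach, lung, melanoma, ovary, renal, soft tissue lines). Growth inhibition expressed as % T/C; IC70 per line from concentration-viability plots. Mean IC70 is the geometric mean across lines; unreached values set to the lowest or highest concentration tested.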"}, "[7]": {"test_system": "Mus musculus", "experiment": "Medium maximum body weight change in percentage against MEXF 989 cells for a dose of 100 [mg/kg], schedule of d1-5,8-12 by oral administration in mice", "type": "functional", "method_in_brief": "as §1"}, "[8]": {"test_system": "Mus musculus", "experiment": "Growth delay until tumor doubling in days against RXF 944LX cells for a dose of 100 [mg/kg], schedule of d1-5,8-12 by oral administration in mice", "type": "functional", "method_in_brief": "as §1"}, "[9]": {"test_system": "HeLa", "experiment": "In vitro inhibitory activity against HeLa/KB cells using XTT proliferation assay.", "type": "functional, cell-based", "conditions": "Homo sapiens", "method_in_brief": "(§3)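 XTT proliferation assay measuring cellular metabolic activity after 48 h incubation with compound. Compounds dissolved in DMSO at 1 mg/mL stock. IC50 or estimates obtained by nonlinear regression. Each experiment at least in duplicate.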"}, "[10]": {"test_system": "U373 MG", "experiment": "Cell cycle arrest activity against U373 astrocytoma cells.", "conditions": "Homo sapiens"}, "[11]": {"test_system": "Mus musculus", "experiment": "Medium maximum body weight change in percentage against MEXF 989 cells for a dose of 200 [mg/kg], schedule of d1-5,8-12 by peroral administration in mice", "type": "functional", "method_in_brief": "as §1"}, "[12]": {"test_system": "U373 MG", "experiment": "Cytotoxicity against U373 astrocytoma cells.", "type": "functional, cell-based, U-373MG ATCC", "conditions": "Homo sapiens", "method_in_brief": "as §3"}, "[13]": {"test_system": "Mus musculus", "experiment": "Growth delay until tumor doubling in days against MEXF 989 cells for a dose of 200 [mg/kg], schedule of d1-5,8-12 by peroral administration in mice", "type": "functional", "method_in_brief": "as §1"}, "[14]": {"test_system": "Mus musculus", "experiment": "Growth delay until tumor doubling in days against MEXF 989 cells for a dose of 100 [mg/kg], schedule of d1-5,8-12 in mice by oral administration.", "type": "functional", "method_in_brief": "as §1"}, "[15]": {"test_system": "Mus musculus", "experiment": "Drug relative deaths against MEXF 989 cells for a dose of 200 [mg/kg], schedule of d1-5,8-12 by peroral administration in mice", "type": "functional", "method_in_brief": "as §2"}, "[16]": {"test_system": "SK-OV-3", "experiment": "In vitro inhibitory activity against SK-OV-3 cells using XTT proliferation assay.", "type": "functional, cell-based", "conditions": "Homo sapiens", "method_in_brief": "as §3"}, "[17]": {"test_system": "Mus musculus", "experiment": "Drug relative deaths against RXF 944LX cells for a dose of 200 [mg/kg], schedule of d1-5,8-12 by peroral administration in mice", "type": "functional", "method_in_brief": "as §2"}},
  "note": "Where “and” joins values, the source holds several entries; their conditions need not be identical. Identical values can stand only once.",
  "data": [
    {"smiles": "COc1ccc2[nH]c(C(=O)c3ccccc3)cc2c1", "values": [
      {"measurement": "BWC", "setting": "[1]", "value": 1, "unit": "%"},
      {"measurement": "Activity", "setting": "[2]", "value": 0, "unit": "%"},
      {"measurement": "BWC", "setting": "[3]", "value": 11, "unit": "%"},
      {"measurement": "T/C (d)", "setting": "[4]", "value": "34% and 100%"},
      {"measurement": "Activity", "setting": "[5]", "value": 0, "unit": "%"},
      {"measurement": "IC70", "setting": "[6]", "value": 0.22, "unit": "µg/mL"},
      {"measurement": "BWC", "setting": "[7]", "value": 11, "unit": "%"},
      {"measurement": "GD200", "setting": "[8]", "value": -0.4, "unit": "days"},
      {"measurement": "IC50", "setting": "[9]", "value": 68, "unit": "nM"},
      {"measurement": "IC50", "setting": "[10]", "value": 62.7, "unit": "nM"},
      {"measurement": "BWC", "setting": "[11]", "value": 3, "unit": "%"},
      {"measurement": "IC50", "setting": "[12]", "value": 74, "unit": "nM"},
      {"measurement": "GD200", "setting": "[13]", "value": 12.9, "unit": "days"},
      {"measurement": "GD200", "setting": "[14]", "value": 4.8, "unit": "days"},
      {"measurement": "Activity", "setting": "[15]", "value": 0, "unit": "%"},
      {"measurement": "IC50", "setting": "[16]", "value": 680, "unit": "nM"},
      {"measurement": "Activity", "setting": "[17]", "value": 0, "unit": "%"}
    ]}
  ]
}
